# Laboratory results reported in ChEMBL document CHEMBL1122735, “Synthesis and activity of novel nitropyrazines for use as hypoxic cell radiosensitizers” (J Med Chem, 1984).
# Tests used:
# [1] = Compound was evaluated for the chronic aerobic cytotoxicity in chinese hamster lung fibroblast like cells after 7 days exposure in air at 37 degree Centigrade; type: cell-based, Cricetulus griseus; details: 168 h
# Summary of the method: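 V79 379A Chinese hamster lung fibroblast-like cells kept in Eagle's MEM with fcs. Cells plated in Petri dishes and held with a range of sensitizer concentrations for 7 days at 37 °C in air plus 5% CO2, then colonies scored. The concentration reducing colony number to 50% was estimated.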
# [2] = Partition coefficient which was measured in octanol-buffer system at pH 7, 22 degree Centigrade; type: physicochemical; details: octanol/water
# Summary of the method: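 Partition coefficient taken as C(octanol)/C(pH 7 buffer) at 22 °C.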
# [3] = Compound was evaluated for the acute cytotoxicity chinese hamster lung fibroblast like cells after 2 hr exposure in nitrogen at 22 degree Centigrade; type: cell-based, Cricetulus griseus
# Summary of the method: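 V79 379A Chinese hamster lung fibroblast-like cells, taken from log-phase suspension culture, allowed to attach to glass dishes in Eagle's MEM + 10% fcs at 37 °C for 2-3 h. Exposed to a range of sensitizer concentrations for 2 h at room temperature (22 °C) under N2 + 5% CO2. Sensitizer then replaced with fresh medium, followed by 7 days at 37 °C in air + 5% CO2 and colony scoring. Value is the concentration giving 75% colony-forming survival.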
# [4] = Sensitizer enhancement ratio was reported at 10E-3 mol/dmE-3 concentration.
# Summary of the method: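 Asynchronous log-phase V79 379A cells, attached to glass dishes, irradiated at room temperature with 250 kVp X-rays (0.5 mm Cu + 0.8 mm Al filter, 3.26 gray min-1) in the presence of sensitizer, triplicate dishes per point; colonies scored. ER = dose for 10^-2 survival without sensitizer divided by dose with sensitizer, or ratio of final linear survival-curve slopes.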
Structure (SMILES),Cytotoxicity [1] [µM],Partition coefficient [2],Acute toxicity [3] [mM],Ratio [4]
COCC(O)Cn1ccnc1[N+](=O)[O-] (stereo not given) [MISONIDAZOLE],1300,0.48,30,–
O=[N+]([O-])c1nccnc1NCC(O)CO (stereo not given),27,0.32,0.7,1.71
O=[N+]([O-])c1cnc(NC(CO)C(O)CO)cn1 (stereo not given),650,0.13,> 5,1.1
CC(=O)Nc1nc(NC(CO)C(O)CO)c(Cl)nc1[N+](=O)[O-] (stereo not given),400,0.22,> 3.3,1.35
CC(=O)Nc1nc(N2CCN(C)CC2)c(Cl)nc1[N+](=O)[O-],25,3.18,0.16,1.5
Nc1nc(NCCO)c(Cl)nc1[N+](=O)[O-],260,1.32,> 3,1.22
CC(=O)Nc1nc(NCC(O)CO)c(Cl)nc1[N+](=O)[O-] (stereo not given),96,1.01,4,1.3
Nc1nc(NCC(O)CO)c(Cl)nc1[N+](=O)[O-] (stereo not given),580,0.6,> 4,1.25
COC(=O)c1nc(NCC(O)CO)cnc1[N+](=O)[O-] (stereo not given),> 500,0.79,> 5,1.3
